In paper PMC4411251 (The Journal of General Physiology, 2015):
Entries after “also recorded” stand apart in the source; their conditions may differ.

Legend:
TRPV1-WT [1] = molecular target: T1, TRPV1-WT (Rattus norvegicus, UniProt O35433); format: cell-based; settings: Hill fit of dose–response, 1 µM capsaicin
Summary of the method: (§1)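 Rat TRPV1 (WT or R721A) transiently expressed in F-11 cells and used 12–48 h post-transfection. […] Bath was 130 mM NaCl, 10 mM HEPES, 0.2 mM EDTA, pH 7.4, with steps from 0 mV to ±100 mV. Vehicle-subtracted currents were Hill-fitted per patch, normalized to Imax, and pooled (mean, SEM).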

TRPV1-R721A [2] = molecular target: T2, TRPV1-R721A (Rattus norvegicus, UniProt O35433, R721A); format: cell-based; settings: for Hill slope nH, phosphoinositide activation of TRPV1-R721A: Hill fit of dose–response, 1 µM capsaicin
Summary of the method: as §1

TRPV1 = settings: ref Collins and Gordon, 2013; cited from earlier work
TRPV1-WT [3] = molecular target: T1, TRPV1-WT; format: cell-based; settings: Hill fit of dose–response, native lipids
TRPV1-R721A [4] = molecular target: T2, TRPV1-R721A; format: cell-based; settings: Hill fit of dose–response, native lipids
[5] = R721A mutation compared with WT

T1 sequence (O35433 whole entry): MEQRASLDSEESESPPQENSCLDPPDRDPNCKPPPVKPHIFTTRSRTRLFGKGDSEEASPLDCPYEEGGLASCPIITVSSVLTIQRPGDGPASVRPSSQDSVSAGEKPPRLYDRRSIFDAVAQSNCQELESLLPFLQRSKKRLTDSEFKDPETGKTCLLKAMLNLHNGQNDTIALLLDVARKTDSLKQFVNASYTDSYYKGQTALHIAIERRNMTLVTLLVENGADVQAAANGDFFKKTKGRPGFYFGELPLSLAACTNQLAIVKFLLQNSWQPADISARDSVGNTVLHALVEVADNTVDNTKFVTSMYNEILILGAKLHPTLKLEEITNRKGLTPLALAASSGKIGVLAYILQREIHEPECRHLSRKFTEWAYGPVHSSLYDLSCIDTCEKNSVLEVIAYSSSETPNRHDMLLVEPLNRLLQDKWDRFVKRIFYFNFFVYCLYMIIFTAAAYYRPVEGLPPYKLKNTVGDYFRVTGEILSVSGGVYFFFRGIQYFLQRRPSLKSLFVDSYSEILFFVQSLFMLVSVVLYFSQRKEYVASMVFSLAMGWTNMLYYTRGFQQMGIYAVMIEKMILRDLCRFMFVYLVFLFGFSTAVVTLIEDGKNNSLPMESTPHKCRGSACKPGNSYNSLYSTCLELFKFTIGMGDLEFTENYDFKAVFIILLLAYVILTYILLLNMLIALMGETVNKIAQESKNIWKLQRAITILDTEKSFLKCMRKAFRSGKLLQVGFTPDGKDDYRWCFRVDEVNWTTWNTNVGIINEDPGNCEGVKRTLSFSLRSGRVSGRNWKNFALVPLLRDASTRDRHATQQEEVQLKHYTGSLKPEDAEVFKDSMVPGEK
T2 sequence (O35433 whole entry R721A): as the sequence (O35433 whole entry) above, with R721A counted along it

Hill slope nH, phosphoinositide activation of TRPV1-WT (TRPV1-WT [1])	Hill slope nH, phosphoinositide activation of TRPV1-R721A (TRPV1-R721A [2])	increase in the EC50 value, TRPV1-R721A versus TRPV1-WT (TRPV1-R721A [2]; [5]) [fold]	Hill slope nH, capsaicin activation of TRPV1-WT (TRPV1-WT [3])	Hill slope nH, capsaicin activation of TRPV1-R721A (TRPV1-R721A [4])	decrease in the EC50 value, TRPV1-R721A versus TRPV1-WT (TRPV1-R721A [2]; [5]) [fold]	SMILES	K1/2 of activating effects on TRPV1 in the plasma membrane (TRPV1) [mol %]	decrease in the EC50 for activation produced by the R721A mutation (in words) (TRPV1-R721A [2]; [5])
2	2	1.3	–	–	–	CCCCCCCC(=O)OC[C@H](COP(=O)(O)O[C@@H]1[C@H](O)[C@H](O)[C@@H](OP(=O)(O)O)[C@H](OP(=O)(O)O)[C@H]1O)OC(=O)CCCCCCC [diC8-PI(4,5)P2, phosphoinositide 4,5-bisphosphate]	~0.03	–
–	–	–	1	1	–	COc1cc(CNC(=O)CCCC/C=C/C(C)C)ccc1O [capsaicin]	–	–
2	2	–	–	–	150	CCCCCCCC(=O)OC[C@H](COP(=O)(O)O[C@H]1[C@H](O)[C@@H](O)[C@H](OP(=O)(O)O)[C@@H](O)[C@H]1O)OC(=O)CCCCCCC [diC8-PI(4)P]	–	more than two orders of magnitude; also recorded: over two orders of magnitude
